Data set [1] is described as follows: Induction of microtubule depolymerization in rat A10 cells by indirect immunofluorescence method. It counts as cell-based. Put shortly: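 A-10 cells, which arrest in interphase, used to score loss of interphase microtubules. EC50 values calculated per an earlier method, minimum of three independent experiments.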
Another data set concerns MDA-MB-435 (human). In words: Antiproliferative activity against human MDA-MB-435 cells by SRB assay. For orientation: In SRB staining, fixed cells bind dye roughly in proportion to their protein.
Data set [2] has as its system HeLa. In words: Antiproliferative activity against human HeLa cells expressing wild type beta3 tubulin by SRB assay. Format: functional, cell-based.
Data set [3] can be described thus: Inhibition of bovine brain tubulin polymerization assessed as reduction in tubulin assembly pretreated for 15 mins followed by GTP addition by spectrophotometric method. Set-up: species or system Bos taurus. Put shortly:
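Placed on ice, then 0.4 mM GTP (final) added. Turbidity read at 350 nm after a jump from 0 °C to 30 °C.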

For data set [4], the species on record is Bos taurus. In words: Inhibition of [3H]colchicine binding to bovine brain tubulin at 5 uM measured after 10 mins by scintillation counting method relative to control. Put shortly: (§1)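 Reactions of 0.1 mL held 1.0 μM bovine brain tubulin, 5.0 μM [3H]colchicine, inhibitor at 1.0 or 5.0 μM, colchicine-binding stabilizing components and 5% DMSO, assembled on ice with tubulin added last. Incubated 10 min at 37 °C, stopped with ice water, filtered through DEAE-cellulose filters. Bound radiolabel counted by scintillation.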

For data set [5], the species on record is Bos taurus. In words: Inhibition of [3H]colchicine binding to bovine brain tubulin at 1 uM measured after 10 mins by scintillation counting method relative to control. Put shortly:
as §1

Another data set relates to SK-OV-3. As to the kind of experiment: Antiproliferative activity against human SKOV3 cells by SRB assay. It counts as functional, cell-based.
Data set [6] is described as follows: Antiproliferative activity against human SKOV3-MDR1-M6/6 cells by SRB assay. Format: functional.
Data set [7] in a line: Resistance index, ratio of IC50 for human SKOV3-MDR1-M6/6 cells to IC50 for human SKOV3 cells. Format: functional. In outline:
(§2)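 Antiproliferative IC50 by SRB assay (cellular protein) in each isogenic pair: SK-OV-3 parental versus Pgp-expressing, and parental HeLa versus wild-type βIII-tubulin-expressing HeLa. Rr is the IC50 ratio of the modified line to the parental line. At least three independent experiments, each in triplicate, mean ± SD.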

Data set [8] concerns HeLa. As to the kind of experiment: Antiproliferative activity against human HeLa cells by SRB assay. Format: functional, cell-based.
Data set [9] relates to HeLa. In words: Resistance index, ratio of IC50 for human HeLa cells expressing wild type beta3 tubulin to IC50 for human HeLa cells. It counts as functional. Put shortly: as §2
The nature of data set [10]: Retention time of the compound in human liver microsomes at 20 uM by LC-MS/MS analysis. It counts as ADME, microsome. In outline:
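Human liver microsomes (both genders; 1.0 mg/mL) in 100 mM PBS pH 7.4 with 3 mM MgCl2 and 10 mM NADPH, preincubated at 37 °C. Reaction started with compound at 20 μM final (from DMSO stock); propranolol 5 μM as control. Aliquots at 0 and 60 min quenched in ice-cold ACN. Analysed by LC/MS/MS on a C18 column, 5–75% B gradient over 30 min, ESI.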
In general terms: Liver microsomes are a subcellular fraction often used to study metabolism.

As usually defined, the EC50 is the concentration needed to bring the measured effect to its halfway point. A low value points to higher potency in that assay. One may read the IC50 as the concentration that gives 50% inhibition. In [1], `Cc1nc2c(c(N(C)c3ccc(O)cc3)n1)CCC2` had an EC50 of 5560 nM. For the same compound, the IC50 in the data set on MDA-MB-435 (human) is 405 nM.

A word on the inhibition: it is the drop in the measured response relative to a control, in per cent. Turning to `COc1ccc(N(C)c2nc(C)nc3c2CCC3)cc1C`, the IC50 with HeLa [2] was determined as 20.6 nM; in data set [3] it was 1100 nM; in the data set on SK-OV-3, 23.9 nM; in data set [6] it was 47.5 nM; in the data set on HeLa [8] it was 22.8 nM; with MDA-MB-435 (human) it was 18.4 nM. In data set [1], this compound registered an EC50 of 56 nM. The inhibition in the data set listed under Bos taurus [4] turned out to be 83%; in the data set filed under Bos taurus [5], 59%. The “Ratio IC50” value in data set [7] was 2; in the data set on HeLa [9], 0.9.

Regarding `COc1ccc(CN(C)c2nc(C)nc3c2CCC3)cc1`, the EC50 in data set [1] was over 10000 nM. The same compound came in with an IC50 in the data set on MDA-MB-435 (human) of 450 nM.

Consider `Cc1nc2c(c(N(C)c3ccc(N(C)C)cc3)n1)CCC2`, for which the IC50 in the data set on HeLa [2] is 9.8 nM; in data set [3] it was 1200 nM; in the data set on SK-OV-3 it was 13 nM; in [6] it was 22.6 nM; in the data set on HeLa [8], 11.3 nM; in the data set with MDA-MB-435 (human) it was 8.2 nM. This compound also gave an EC50 in [1] of 40 nM. Besides, the inhibition is 85% in the data set filed under Bos taurus [4] and 65% in the data set listed under Bos taurus [5]. The entries for the “Ratio IC50” value (in [7]; with HeLa [9]) were 1.7 and 0.9, respectively.

Consider `Cc1nc2c(c(N(C)c3ccc([S+](C)[O-])cc3)n1)CCC2` (configuration not stated), for which the half-inhibitory concentration (IC50) in the data set with HeLa [2] amounted to 10 nM; in data set [3], 1100 nM; in the data set on SK-OV-3 it was 12.6 nM; in data set [6] it was 19.9 nM; in the data set on HeLa [8] it was 6.8 nM; in the data set on MDA-MB-435 (human), 7.9 nM. The compound also yielded an EC50 in [1] of 31 nM. Further, the inhibition in the data set listed under Bos taurus [4] is 93%; in the data set listed under Bos taurus [5] it was 79%. Also, the results for the “Ratio IC50” value (in [7]; with HeLa [9]) were 1.6 and 1.5, respectively. In [10], this compound gave a Retention_time of 7.9 min.

Take `Cc1nc2c(c(N(C)c3ccc4c(c3)CCO4)n1)CCC2`: the IC50 amounted to 15.1 nM in the data set with HeLa [2]; 1200 nM in data set [3]; 18.7 nM in the data set on SK-OV-3; 29.8 nM in [6]; 16 nM in the data set on HeLa [8]; 12.1 nM in the data set on MDA-MB-435 (human). In data set [1], a half-maximal response (EC50) required 70 nM. The inhibition in the data set filed under Bos taurus [4] was 85%; in the data set listed under Bos taurus [5], 64%. The entries for the “Ratio IC50” value (in data set [7]; in the data set on HeLa [9]) were 1.6 and 0.9, respectively.

`Cc1nc2c(c(N(C)c3ccc(S(C)(=O)=O)cc3)n1)CCC2` gave an EC50 in data set [1] of over 10000 nM. Moreover, the Retention_time in data set [10] was 9.6 min.

Turning to `Cc1nc2c(c(N(C)c3ccc(N)cc3)n1)CCC2`, in [1], the midpoint of the response, the EC50, lay at 5120 nM. For the same compound, in the data set on MDA-MB-435 (human), the IC50 turned out to be 1220 nM.

`COc1ccc([C@H](C)N(C)c2nc(C)nc3c2CCC3)cc1` had a 50% effective concentration (EC50) in data set [1] of over 10000 nM.

As for `COc1ccc(/C=C\c2cc(OC)c(OC)c(OC)c2)cc1O` [COMBRETASTATIN A4], the EC50 in [1] was found to be 13 nM. The half-inhibitory concentration (IC50) in [6] stood at 6.6 nM; with MDA-MB-435 (human), 3.4 nM.

Turning to `COc1ccc([C@@H](C)N(C)c2nc(C)nc3c2CCC3)cc1`, in [1], the concentration for a half-maximal effect (EC50) is over 10000 nM.

In data set [1], `CNc1ccc(N(C)c2nc(C)nc3c2CCC3)cc1` displayed an EC50 of 45 nM. Moreover, the half-maximal inhibitory concentration (IC50) amounted to 36.3 nM with SK-OV-3, 49.7 nM in data set [6], 31 nM in the data set on HeLa [8] and 20 nM in the data set on MDA-MB-435 (human). Besides, the “Ratio IC50” value in data set [7] stood at 1.4; with HeLa [9] it was 0.6.

For `COc1ccc(N(C)c2nc(C)nc3c2CCC3)cc1`, the IC50 with HeLa [2] is 9.6 nM; in data set [3], 1600 nM; in data set [6] it was 16.4 nM; in the data set with HeLa [8], 12 nM. In data set [1], this compound gave an EC50 of 26 nM. In addition, the inhibition was found to be 92% in the data set listed under Bos taurus [4] and 70% in the data set filed under Bos taurus [5].

The values above are taken from ChEMBL document CHEMBL4219224, “Structure based drug design and in vitro metabolism study: Discovery of N-(4-methylthiophenyl)-N,2-dimethyl-cyclopenta[d]pyrimidine as a potent microtubule targeting agent” (Bioorg Med Chem, 2018).
